# Assay results taken from ChEMBL document CHEMBL4689842, “EUbOPEN Chemogenomics Library wave 1” (2021).
# Tested on: Fibroblast
# Experiment: Multiplex assay against human fibroblast
# Assay type: toxicity, cell-based
# In short: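 Live cells carried four stains from seeding: Hoechst33342, BioTracker Green Microtubule Cytoskeleton Dye, MitoTracker Red and Annexin V Alexa Fluor 680. They were imaged on a CQ1 microscope at 37°C and 5% CO2 after compound addition. Using CellPathfinder machine-learning gating, cells were split into Hoechst high-intensity objects or normal cells, normal cells into healthy, pyknosed or fragmented nuclei, and pyknosed cells into mitotic or apoptotic; tubulin, mitochondrial-mass and membrane-permeability phenotypes are per cents of healthy-nucleus cells.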
# [1] = 12 h, 1 µM, compound concentration 1 uM, replicate 1
# [2] = 12 h, 1 µM, compound concentration 1 uM, replicate 2
# [3] = 12 h, 10 µM, compound concentration 10 uM, replicate 1
# [4] = 12 h, 10 µM, compound concentration 10 uM, replicate 2
# [5] = 24 h, 1 µM, compound concentration 1 uM, replicate 1
# [6] = 24 h, 1 µM, compound concentration 1 uM, replicate 2
# [7] = 24 h, 10 µM, compound concentration 10 uM, replicate 1
# [8] = 24 h, 10 µM, compound concentration 10 uM, replicate 2
# [9] = 48 h, 1 µM, compound concentration 1 uM, replicate 1
# [10] = 48 h, 1 µM, compound concentration 1 uM, replicate 2
# [11] = 48 h, 10 µM, compound concentration 10 uM, replicate 1
# [12] = 48 h, 10 µM, compound concentration 10 uM, replicate 2
structure (smiles),measurement,setting,value
C=CC(=O)Nc1ccc2ncnc(Nc3ccc(OCc4cccc(F)c4)c(Cl)c3)c2c1.Cc1ccc(S(=O)(=O)O)cc1,Population Apoptotic (%),[1],53%
same,Population Fragmented Nuclei (%),[1],25%
same,Population Healthy Nuclei (%),[1],37%
same,Population Hoechst High Intensity Objects (%),[1],7%
same,Population Membrane Permeable-Phenotype (%),[1],28%
same,Population Mitochondria Different-Phenotype (%),[1],9%
same,Population Mitotic Cells (%),[1],46%
same,Population Normal (%),[1],92%
same,Population Pyknosed Nuclei (%),[1],36%
same,Population Tubulin-Different-Phenotype (%),[1],26%
same,Total Cell Count,[1],120
same,Population Apoptotic (%),[2],50%
same,Population Fragmented Nuclei (%),[2],6%
same,Population Healthy Nuclei (%),[2],84%
same,Population Hoechst High Intensity Objects (%),[2],5%
same,Population Membrane Permeable-Phenotype (%),[2],3%
same,Population Mitotic Cells (%),[2],50%
same,Population Normal (%),[2],94%
same,Population Pyknosed Nuclei (%),[2],8%
same,Population Tubulin-Different-Phenotype (%),[2],29%
same,Total Cell Count,[2],77
same,Population Apoptotic (%),[3],77%
same,Population Fragmented Nuclei (%),[3],27%
same,Population Healthy Nuclei (%),[3],38%
same,Population Hoechst High Intensity Objects (%),[3],15%
same,Population Membrane Permeable-Phenotype (%),[3],15%
same,Population Mitochondria Different-Phenotype (%),[3],7%
same,Population Mitotic Cells (%),[3],22%
same,Population Normal (%),[3],84%
same,Population Pyknosed Nuclei (%),[3],33%
same,Population Tubulin-Different-Phenotype (%),[3],27%
same,Total Cell Count,[3],122
same,Population Apoptotic (%),[4],75%
same,Population Fragmented Nuclei (%),[4],14%
same,Population Healthy Nuclei (%),[4],79%
same,Population Hoechst High Intensity Objects (%),[4],10%
same,Population Membrane Permeable-Phenotype (%),[4],4%
same,Population Mitochondria Different-Phenotype (%),[4],22%
same,Population Mitotic Cells (%),[4],25%
same,Population Normal (%),[4],89%
same,Population Pyknosed Nuclei (%),[4],6%
same,Population Tubulin-Different-Phenotype (%),[4],16%
same,Total Cell Count,[4],69
same,Population Apoptotic (%),[5],65%
same,Population Fragmented Nuclei (%),[5],26%
same,Population Healthy Nuclei (%),[5],42%
same,Population Hoechst High Intensity Objects (%),[5],9%
same,Population Membrane Permeable-Phenotype (%),[5],31%
same,Population Mitochondria Different-Phenotype (%),[5],2%
same,Population Mitotic Cells (%),[5],34%
same,Population Normal (%),[5],90%
same,Population Pyknosed Nuclei (%),[5],31%
same,Population Tubulin-Different-Phenotype (%),[5],40%
same,Total Cell Count,[5],123
same,Population Apoptotic (%),[6],55%
same,Population Fragmented Nuclei (%),[6],4%
same,Population Healthy Nuclei (%),[6],84%
same,Population Hoechst High Intensity Objects (%),[6],5%
same,Population Membrane Permeable-Phenotype (%),[6],2%
same,Population Mitochondria Different-Phenotype (%),[6],8%
same,Population Mitotic Cells (%),[6],44%
same,Population Normal (%),[6],94%
same,Population Pyknosed Nuclei (%),[6],10%
same,Population Tubulin-Different-Phenotype (%),[6],33%
same,Total Cell Count,[6],90
same,Population Apoptotic (%),[7],61%
same,Population Fragmented Nuclei (%),[7],31%
same,Population Healthy Nuclei (%),[7],39%
same,Population Hoechst High Intensity Objects (%),[7],8%
same,Population Membrane Permeable-Phenotype (%),[7],37%
same,Population Mitochondria Different-Phenotype (%),[7],9%
same,Population Mitotic Cells (%),[7],38%
same,Population Normal (%),[7],91%
same,Population Pyknosed Nuclei (%),[7],28%
same,Population Tubulin-Different-Phenotype (%),[7],48%
same,Total Cell Count,[7],118
same,Population Apoptotic (%),[8],53%
same,Population Fragmented Nuclei (%),[8],12%
same,Population Healthy Nuclei (%),[8],69%
same,Population Hoechst High Intensity Objects (%),[8],6%
same,Population Membrane Permeable-Phenotype (%),[8],14%
same,Population Mitochondria Different-Phenotype (%),[8],24%
same,Population Mitotic Cells (%),[8],46%
same,Population Normal (%),[8],93%
same,Population Pyknosed Nuclei (%),[8],18%
same,Population Tubulin-Different-Phenotype (%),[8],32%
same,Total Cell Count,[8],77
same,Population Apoptotic (%),[9],64%
same,Population Fragmented Nuclei (%),[9],34%
same,Population Healthy Nuclei (%),[9],48%
same,Population Hoechst High Intensity Objects (%),[9],8%
same,Population Membrane Permeable-Phenotype (%),[9],28%
same,Population Mitochondria Different-Phenotype (%),[9],0%
same,Population Mitotic Cells (%),[9],35%
same,Population Normal (%),[9],91%
same,Population Pyknosed Nuclei (%),[9],16%
same,Population Tubulin-Different-Phenotype (%),[9],26%
same,Total Cell Count,[9],112
same,Population Apoptotic (%),[10],50%
same,Population Fragmented Nuclei (%),[10],31%
same,Population Healthy Nuclei (%),[10],65%
same,Population Hoechst High Intensity Objects (%),[10],14%
same,Population Membrane Permeable-Phenotype (%),[10],18%
same,Population Mitochondria Different-Phenotype (%),[10],8%
same,Population Mitotic Cells (%),[10],50%
same,Population Normal (%),[10],85%
same,Population Pyknosed Nuclei (%),[10],2%
same,Population Tubulin-Different-Phenotype (%),[10],41%
same,Total Cell Count,[10],106
same,Population Apoptotic (%),[11],81%
same,Population Fragmented Nuclei (%),[11],40%
same,Population Healthy Nuclei (%),[11],50%
same,Population Hoechst High Intensity Objects (%),[11],18%
same,Population Membrane Permeable-Phenotype (%),[11],17%
same,Population Mitochondria Different-Phenotype (%),[11],9%
same,Population Mitotic Cells (%),[11],18%
same,Population Normal (%),[11],81%
same,Population Pyknosed Nuclei (%),[11],8%
same,Population Tubulin-Different-Phenotype (%),[11],49%
same,Total Cell Count,[11],154
same,Population Apoptotic (%),[12],100%
same,Population Fragmented Nuclei (%),[12],22%
same,Population Healthy Nuclei (%),[12],76%
same,Population Hoechst High Intensity Objects (%),[12],11%
same,Population Membrane Permeable-Phenotype (%),[12],12%
same,Population Mitochondria Different-Phenotype (%),[12],3%
same,Population Mitotic Cells (%),[12],0%
same,Population Normal (%),[12],88%
same,Population Pyknosed Nuclei (%),[12],1%
same,Population Tubulin-Different-Phenotype (%),[12],6%
same,Total Cell Count,[12],86
CNc1nc(NCc2ccc(NS(C)(=O)=O)cc2Cl)cc(-c2ccccn2)n1,Population Apoptotic (%),[1],70%
same,Population Fragmented Nuclei (%),[1],22%
same,Population Healthy Nuclei (%),[1],41%
same,Population Hoechst High Intensity Objects (%),[1],7%
same,Population Membrane Permeable-Phenotype (%),[1],22%
same,Population Mitochondria Different-Phenotype (%),[1],4%
same,Population Mitotic Cells (%),[1],29%
same,Population Normal (%),[1],92%
same,Population Pyknosed Nuclei (%),[1],36%
same,Population Tubulin-Different-Phenotype (%),[1],41%
same,Total Cell Count,[1],164
same,Population Apoptotic (%),[2],33%
same,Population Fragmented Nuclei (%),[2],11%
same,Population Healthy Nuclei (%),[2],82%
same,Population Hoechst High Intensity Objects (%),[2],8%
same,Population Membrane Permeable-Phenotype (%),[2],0%
same,Population Mitochondria Different-Phenotype (%),[2],9%
same,Population Mitotic Cells (%),[2],66%
same,Population Normal (%),[2],91%
same,Population Pyknosed Nuclei (%),[2],5%
same,Population Tubulin-Different-Phenotype (%),[2],11%
same,Total Cell Count,[2],61
same,Population Apoptotic (%),[3],60%
same,Population Fragmented Nuclei (%),[3],23%
same,Population Healthy Nuclei (%),[3],39%
same,Population Hoechst High Intensity Objects (%),[3],17%
same,Population Membrane Permeable-Phenotype (%),[3],21%
same,Population Mitochondria Different-Phenotype (%),[3],15%
same,Population Mitotic Cells (%),[3],39%
same,Population Normal (%),[3],82%
same,Population Pyknosed Nuclei (%),[3],36%
same,Population Tubulin-Different-Phenotype (%),[3],82%
same,Total Cell Count,[3],142
same,Population Apoptotic (%),[4],57%
same,Population Fragmented Nuclei (%),[4],6%
same,Population Healthy Nuclei (%),[4],81%
same,Population Hoechst High Intensity Objects (%),[4],9%
same,Population Membrane Permeable-Phenotype (%),[4],12%
same,Population Mitochondria Different-Phenotype (%),[4],32%
same,Population Mitotic Cells (%),[4],42%
same,Population Normal (%),[4],90%
same,Population Pyknosed Nuclei (%),[4],11%
same,Population Tubulin-Different-Phenotype (%),[4],30%
same,Total Cell Count,[4],56
same,Population Apoptotic (%),[5],70%
same,Population Fragmented Nuclei (%),[5],25%
same,Population Healthy Nuclei (%),[5],53%
same,Population Hoechst High Intensity Objects (%),[5],11%
same,Population Membrane Permeable-Phenotype (%),[5],23%
same,Population Mitochondria Different-Phenotype (%),[5],7%
same,Population Mitotic Cells (%),[5],29%
same,Population Normal (%),[5],88%
same,Population Pyknosed Nuclei (%),[5],20%
same,Population Tubulin-Different-Phenotype (%),[5],43%
same,Total Cell Count,[5],169
same,Population Apoptotic (%),[6],25%
same,Population Fragmented Nuclei (%),[6],8%
same,Population Healthy Nuclei (%),[6],85%
same,Population Hoechst High Intensity Objects (%),[6],1%
same,Population Membrane Permeable-Phenotype (%),[6],0%
same,Population Mitochondria Different-Phenotype (%),[6],11%
same,Population Mitotic Cells (%),[6],75%
same,Population Normal (%),[6],98%
same,Population Pyknosed Nuclei (%),[6],5%
same,Population Tubulin-Different-Phenotype (%),[6],11%
same,Total Cell Count,[6],67
same,Population Apoptotic (%),[7],64%
same,Population Fragmented Nuclei (%),[7],31%
same,Population Healthy Nuclei (%),[7],46%
same,Population Hoechst High Intensity Objects (%),[7],27%
same,Population Membrane Permeable-Phenotype (%),[7],18%
same,Population Mitochondria Different-Phenotype (%),[7],18%
same,Population Mitotic Cells (%),[7],35%
same,Population Normal (%),[7],72%
same,Population Pyknosed Nuclei (%),[7],22%
same,Population Tubulin-Different-Phenotype (%),[7],77%
same,Total Cell Count,[7],174
same,Population Apoptotic (%),[8],50%
same,Population Fragmented Nuclei (%),[8],20%
same,Population Healthy Nuclei (%),[8],66%
same,Population Hoechst High Intensity Objects (%),[8],10%
same,Population Membrane Permeable-Phenotype (%),[8],4%
same,Population Mitochondria Different-Phenotype (%),[8],26%
same,Population Mitotic Cells (%),[8],50%
same,Population Normal (%),[8],89%
same,Population Pyknosed Nuclei (%),[8],12%
same,Population Tubulin-Different-Phenotype (%),[8],17%
same,Total Cell Count,[8],71
same,Population Apoptotic (%),[9],77%
same,Population Fragmented Nuclei (%),[9],29%
same,Population Healthy Nuclei (%),[9],63%
same,Population Hoechst High Intensity Objects (%),[9],17%
same,Population Membrane Permeable-Phenotype (%),[9],23%
same,Population Mitochondria Different-Phenotype (%),[9],7%
same,Population Mitotic Cells (%),[9],22%
same,Population Normal (%),[9],82%
same,Population Pyknosed Nuclei (%),[9],7%
same,Population Tubulin-Different-Phenotype (%),[9],46%
same,Total Cell Count,[9],155
same,Population Apoptotic (%),[10],50%
same,Population Fragmented Nuclei (%),[10],28%
same,Population Healthy Nuclei (%),[10],69%
same,Population Hoechst High Intensity Objects (%),[10],8%
same,Population Membrane Permeable-Phenotype (%),[10],4%
same,Population Mitochondria Different-Phenotype (%),[10],2%
same,Population Mitotic Cells (%),[10],50%
same,Population Normal (%),[10],91%
same,Population Pyknosed Nuclei (%),[10],2%
same,Population Tubulin-Different-Phenotype (%),[10],38%
same,Total Cell Count,[10],105
same,Population Apoptotic (%),[11],70%
same,Population Fragmented Nuclei (%),[11],29%
same,Population Healthy Nuclei (%),[11],61%
same,Population Hoechst High Intensity Objects (%),[11],36%
same,Population Membrane Permeable-Phenotype (%),[11],20%
same,Population Mitochondria Different-Phenotype (%),[11],12%
same,Population Mitotic Cells (%),[11],30%
same,Population Normal (%),[11],63%
same,Population Pyknosed Nuclei (%),[11],9%
same,Population Tubulin-Different-Phenotype (%),[11],84%
same,Total Cell Count,[11],168
same,Population Apoptotic (%),[12],100%
same,Population Fragmented Nuclei (%),[12],27%
same,Population Healthy Nuclei (%),[12],71%
same,Population Hoechst High Intensity Objects (%),[12],41%
same,Population Membrane Permeable-Phenotype (%),[12],15%
same,Population Mitochondria Different-Phenotype (%),[12],3%
same,Population Mitotic Cells (%),[12],0%
same,Population Normal (%),[12],58%
same,Population Pyknosed Nuclei (%),[12],1%
same,Population Tubulin-Different-Phenotype (%),[12],79%
same,Total Cell Count,[12],203
